HCV NS3 hel inh – inhibitors of Hepatitis C virus NS3 helicase; NS3 helicase DNA unwinding, Cy5 molecular beacon fluorescence; inhibition, % at 10.9 µM; 0.56% of 290,000 active; AID 1800;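 active means inhibition above the mean of all tested compounds plus 3 SD, set per campaign, cut at about 35% in these data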;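 further: 0% = DMSO wells and 100% = thioflavine S control wells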
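System: Hepatitis C virus NS3 helicase domain fragment enzyme | Reagent: Annealed dual-labelled DNA beacon duplex, ATP-started | Compound dosing: 10.9 µM single point, 0.8% DMSO | Incubation: 1 h reaction at 25 °C, ATP-initiated | Technique: Cy5 fluorescence | Evaluation: Percent inhibition from t60/t0 fluorescence ratio | Benchmarks: Low DMSO, high thioflavine S at 110 µM | Replication: Singlicate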
rCAG binder – molecules binding r(CAG) RNA repeats; r(CAG) RNA repeat, TO-PRO-1 dye displacement fluorescence; inhibition, % at 3 µM; 1.3% of 370,000 active; AID 651821;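 active means inhibition above the plate cutoff, the mean of all test compounds on that plate plus 3 SD, cut at about 35% in these data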;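 further: 0% = DMSO alone and 100% = 100 µM mitoxantrone as full dye displacement; higher means more dye released from RNA so lower well fluorescence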
TAAR1 antag – antagonists of human TAAR1; Q96RJ0; 1.5% of 360,000 active; AID 624466; inhibition, % at 3 µM; CHO RD-HGA16 TAAR1, Fluo-8 calcium fluorescence, antagonist;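 active means inhibition above a per-plate cutoff, the mean inhibition of test compounds on that plate plus 3 SD, cut at about 49% in these data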;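 further: 0% = DMSO plus EC80 beta-PEA response and 100% = DMSO alone without agonist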
Target sequence (Q96RJ0 whole entry, looked up): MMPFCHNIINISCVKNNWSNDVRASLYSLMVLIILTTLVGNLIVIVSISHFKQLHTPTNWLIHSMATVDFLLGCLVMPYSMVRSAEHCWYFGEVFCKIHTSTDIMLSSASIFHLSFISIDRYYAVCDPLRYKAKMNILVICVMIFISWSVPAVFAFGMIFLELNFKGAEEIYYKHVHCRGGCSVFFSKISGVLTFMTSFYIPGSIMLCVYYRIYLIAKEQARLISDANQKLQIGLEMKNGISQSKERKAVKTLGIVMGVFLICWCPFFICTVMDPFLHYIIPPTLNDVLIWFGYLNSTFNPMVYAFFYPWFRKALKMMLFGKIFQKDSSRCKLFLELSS
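Test system – hTAAR1-expressing CHO RD-HGA16 cells, Gα16-coupled · Reagent – β-PEA at EC80 concentration, post-compound challenge · Compound dosing – 3 µM, single point · Timing – 140 s kinetic read after compound, 140 s after agonist · Detection – Fluo-8 intracellular calcium dye fluorescence, real-time kinetic reads · Control set – DMSO and EC80 PEA controls · Repeats – n of 1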
HCV core dimer – HCV core protein dimerization inhibition | inhibition, % at 5 µM | 0.33% of 300,000 active | TR-FRET GST/Flag-core106 dimerization, 1536-well;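 active means inhibition above the mean of all tested compounds plus 3 SD, set per screening campaign, cut at about 45% in these data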
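Assay system: Tagged HCV core106 pair (GST and Flag) | Buffer or medium: KF-containing HEPES buffer, pH 7.45, DTT, CHAPS, BSA | Also added: Eu donor and XL665 acceptor anti-tag antibodies | Dosing: One concentration, 5 µM, in 0.5% DMSO | Timing: 4 h at 22.5 °C | Technique: TR-FRET 671 and 617 nm emission | Repeats: Singlicate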
TAAR1 ag – human TAAR1 agonism; Q96RJ0; CHO RD-HGA16 TAAR1, Fluo-8 calcium fluorescence; vehicle wells 0%, saturating PEA agonist 100%; activation, % at 3 µM; 0.99% of 360,000 active; AID 624467;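 active means activation above the mean activation of all test compounds in the run plus 3 SD, cut at about 38% in these data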
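System: CHO-derived RD-HGA16 cells with stable Gα16 and human TAAR1 / Times: 17-24 h plating, Fluo-8 75 min 37 °C, 30 min RT / Technique: calcium-sensitive Fluo-8 signal, excitation 470-495, emission 515-575 nm / Measure: % activation relative to PEA EC100 response / Benchmarks: DMSO and PEA EC100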
rCAG binder conf – r(CAG) RNA repeat binding, confirmation; shares compounds with rCAG binder; TO-PRO-1 dye displacement fluorescence; inhibition, % at 3 µM; 70% of 4,300 active;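 active means inhibition above a per-plate cutoff, the mean inhibition of sample wells plus 3 SD, cut at about 35% in these data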;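 further: loss of TO-PRO-1 fluorescence as compound displaces dye from 1x1 AA loop RNA; 0% = DMSO only wells and 100% = 100 µM mitoxantrone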
DNA CAG counter – counter-screen for rCAG RNA binders: DNA CAG dye complex inhibitors; d(CAG) DNA oligo TO-PRO-1 dye displacement, fluorescence; inhibition, % at 3 µM; AID 652068; 94% of 4,300 active; shares compounds with rCAG binder;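 active means inhibition above its plate's cutoff, the mean test-well inhibition plus 3 SD, cut at about 4.8% in these data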;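 further: 0% = DNA dye mix with DMSO and 100% = 100 µM mitoxantrone; hits displace the dye from DNA and so lower well fluorescence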
dCAG dye DR – DNA CAG dye complex inhibition, dose response counter-screen | shares compounds with rCAG binder | DNA CAG/GTC duplex TO-PRO-1 dye displacement fluorescence | IC50, µM | 20% of 250 active; in the data active means IC50 below about 10 µM
The depositor's hits bear a star; i = inactive; · = no result given. Shown are actives, neighbours in structure and some others; about 3.7% of the full set was active somewhere.

SMILES	HCV NS3 hel inh	rCAG binder	TAAR1 antag	HCV core dimer	TAAR1 ag	rCAG binder conf	DNA CAG counter	others
C=CCOc1ccc(/C=C2\SC(=S)N(NS(=O)(=O)c3ccc(C)cc3)C2=O)cc1	16	80*	24	6	-3	84*	53*
Cc1ccccc1CC(=O)N1CCC(n2nnc3ncccc32)CC1	·	2	·	·	·	·	·
CCCC[C@@H]1C=C(C(=O)O)[C@H](c2ccc(C#N)cc2)N1S(=O)(=O)c1ccc(C)cc1	·	53*	-26	·	0	33	7.9*
CC1=C2N=C(N)N(Cc3ccccc3)C(Cc3ccccc3)C2n2c(=O)n(-c3ccccc3)c(=O)n2C1 (stereo not drawn)	·	15	·	·	·	·	·
S=c1[nH]nc(-c2cc(-c3ccccc3)n[nH]2)n1N=Cc1cccc(OCc2ccccc2)c1	·	77*	·	·	·	63*	32*
O=C(O)c1ccc(Cl)c(S(=O)(=O)N(Cc2ccccc2)c2ccc(Cl)cc2)c1	-4	73*	-2	4	-1	65*	26*
CC(=O)Nc1ccc(S(=O)(=O)Nc2nc3ccccc3nc2Nc2ccccc2)cc1	2	47*	9	-4	2	40*	9.6*
CCc1ccc(NC(=O)CSc2nc3ccsc3c(=O)n2CCC(=O)O)cc1	4	23	-10	2	2	·	·
Cc1csc(NC(=O)COCC(=O)O)c1-c1nc2ccccc2s1	8	55*	3	4	1	43*	9.7*
O=C(NNC(=S)NC(=O)c1ccco1)c1ccc(F)cc1	-1	0	-17	-4	9	·	·
CCN(CC(=O)Nc1cccc(S(=O)(=O)N(C)c2ccccc2)c1)Cc1ccccc1	·	1	16	·	3	·	·
O=C1NC(=S)S/C1=C\c1cc2ccccc2nc1N1CCCCC1	21	37*	33	16	-1	87*	61*
Cc1ccc(S(=O)(=O)Oc2ccccc2/C=C2\SC(=O)NC2=O)cc1	30	42*	-2	17	8	30	7.4*
CCN(C(=O)Cn1nnc(-c2ccncc2)n1)c1ccccc1	·	0	·	·	·	·	·
Fc1ccc(-[n+]2nc(Nc3ccccc3)sc2-c2cccc(Cl)c2Cl)cc1	31	5	22	-30	4	·	·
CC(C)C(=O)N(c1cc2sc(=O)oc2c2ccccc12)S(=O)(=O)c1cccs1	7	77*	17	-2	7	48*	23*
O=C(OCCC12CC3CC(CC(C3)C1)C2)c1ccc(NCc2cc(O)ccc2O)cc1	·	36*	14	·	30	27	11*
CCOC(=O)c1ccc(NC(=O)C2CCN(S(=O)(=O)c3ccccc3)CC2)cc1	-3	1	-7	19	2	·	·
Cc1ccccc1C(=O)NC1CCCCN(C(C)C)C1=O (stereo not drawn)	·	2	·	·	·	·	·
Cc1cc(NS(=O)(=O)c2ccc(NC(=O)COc3ccccc3C(C)(C)C)cc2)no1	21	72*	-18	20	-1	58*	25*
Cc1oc2cc3oc(=O)c(CC(=O)O)c(C)c3cc2c1-c1ccccc1	11	47*	-11	6	1	39*	11*
O=C(COc1ccccc1)Nc1ccccc1C(=O)NC1CC1	·	-2	0	-2	3	·	·
CC(Oc1ccccc1Cl)C(=O)Nc1ccc(S(=O)(=O)Nc2nccs2)cc1 (stereo not drawn)	·	54*	6	5	-1	54*	13*
COc1cc(/C=C2/SC(=S)N(CC(=O)O)C2=O)ccc1OC(=O)c1cccs1	11	60*	-11	7	4	72*	34*	dCAG dye DR=i
CC(C)CC(C(=O)Nc1oc(-c2ccco2)c(-c2ccco2)c1C#N)N1C(=O)c2ccccc2C1=O (stereo not drawn)	36	78*	11	20	5	74*	36*
SMILES	HCV NS3 hel inh	rCAG binder	TAAR1 antag	HCV core dimer	TAAR1 ag	rCAG binder conf	DNA CAG counter	others
CN1OC[C@@H]2CN(Cc3ccc4c(c3)OCO4)[C@H](c3ccc(-n4ccnc4)cc3)C[C@@H]21	·	3	-20	·	1	·	·
COc1ccc(C(C(=O)NC2CCCC2)N(Cc2ccco2)C(=O)c2snc(C(N)=O)c2N)cc1OC (stereo not drawn)	-5	0	43	2	14	·	·
CCOc1cc(/C=C(/NC(C)=O)C(=O)O)cc(Cl)c1OCc1ccc(Br)cc1	3	43*	-5	8	1	33	6.7*
CCCCNC(=O)NS(=O)(=O)c1ccc(NC(=O)CSc2ncnc3scc(-c4ccc(C)cc4)c23)cc1	·	77*	·	·	·	70*	32*	dCAG dye DR=i
O=C(N/N=C/c1ccncc1)C1CC1(c1ccccc1)c1ccccc1 (stereo not drawn)	2	2	-32	1	12	·	·
COc1ccc(N2CCN(CCCNC(=O)COc3ccc(C)cc3)CC2)cc1	·	-2	·	·	·	·	·
N#Cc1cccc(NC(=O)CSc2sc3c(O)cc(=O)[nH]c3c2C#N)c1	16	47*	-26	-7	3	19	7.3*
Cc1ccc(C)c(S(=O)(=O)Nc2ccccc2C(=O)Nc2cc(C)on2)c1	16	77*	0	12	5	77*	32*	dCAG dye DR=i
COC(=O)[C@]12C[C@H](CC(=O)NCc3ccc(OC)c(OC)c3)C(=O)N(Cc3cccc4ccccc34)C1=C[C@H](C1CCCC1)O[C@@H]2C	·	10	·	·	·	·	·
Cc1c(Cc2ccccc2)c(=O)oc2cc(OCc3nn[nH]n3)ccc12	9	38*	6	33	-1	36*	9.1*
N=C1/C(=C\c2ccc(Br)o2)C(=O)N=C2SC(CC(=O)N3CCOCC3)=NN12	10	36*	3	0	1	18	5.1*
O=C(O)Cn1cc(/C=C2\SC(=O)N(c3ccccc3)C2=O)c2ccccc21	12	5	17	-3	6	·	·
Cc1cccc(-c2cccc3c4c([nH]c23)[C@@H]2C[C@H](N(C)C(=O)c3ccccc3C)[C@H]([C@H](C)O)CN2CC4)c1	·	4	·	·	·	·	·
COc1ccc(CN(C)S(=O)(=O)c2nnc(NC(=O)c3ccccc3Br)s2)cc1	-13	73*	-24	24	1	52*	18*
CCC(=O)Nc1ccc2c(c1)C(=O)N(C)[C@@H]1CC[C@@H](CC(=O)OC)O[C@H]1CO2	·	1	·	·	·	·	·
CCCc1cc(=O)[nH]c(Nc2ccc(O)cc2)n1	-5	3	-14	-4	8	·	·
S=c1[nH]nc(-c2cc(-c3ccccc3)n[nH]2)n1/N=C/c1cccc(Cl)c1	-2	35*	-16	6	-1	70*	32*	dCAG dye DR=i
COc1cccc(OCC(=O)Nc2cc(NC(=O)COc3cccc(OC)c3)cc(C(=O)O)c2)c1	18	55*	-3	1	1	53*	18*

Source: PubChem BioAssay
